Results taken from ChEMBL document CHEMBL1782009, “Synthesis and characterization of new types of halogenated and alkylated imidazolidineiminothiones and a comparative study of their antitumor, antibacterial, and antifungal activities” (Eur J Med Chem, 2011).

Columns and labels:
Type in all cases: functional
Aspergillus flavus = assay: Antifungal activity against Aspergillus flavus at 5 mg/ml by agar disc diffusion method; conditions: read-out: DIZ
Micrococcus luteus = assay: Antibacterial activity against Sarcina lutea ATCC 934 at 5 mg/ml after 24 hrs by agar disc diffusion method; conditions: ATCC 934, 24 h, read-out: DIZ
Outline: (§1)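 Agar well-diffusion using 1 cm wells, each loaded with 100 of compound solution (5 mg/mL in DMF). Bacteria were maintained on nutrient agar and plated as a standard suspension. Plates were incubated 24 h at 35 °C, and inhibition zone diameters were measured.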

Escherichia coli = assay: Antibacterial activity against Escherichia coli NCTC 10416 at 5 mg/ml after 24 hrs by agar disc diffusion method; conditions: NCTC 10416, 24 h, read-out: DIZ; outline: as §1
Bacillus subtilis = assay: Antibacterial activity against Bacillus subtilis NCTC 1040 at 5 mg/ml after 24 hrs by agar disc diffusion method; conditions: NCTC 1040, 24 h, read-out: DIZ; outline: as §1
Staphylococcus aureus = assay: Antibacterial activity against Staphylococcus aureus NCTC 7447 at 5 mg/ml after 24 hrs by agar disc diffusion method; conditions: NCTC 7447, 24 h, read-out: DIZ; outline: as §1
Candida albicans = assay: Antifungal activity against Candida albicans IMRU 3669 at 5 mg/ml by agar disc diffusion method; conditions: read-out: DIZ
[1] = Antitumor activity against mouse EAC cells assessed as inhibition of cell viability at 100 ug/ml by Trypan blue assay; conditions: Ehrlich
Outline: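 EAC cells were taken by needle aspiration of ascitic fluid from preinoculated mice and diluted 1:10 in saline. Then 0.1 mL of cell suspension, 0.8 mL RPMI 1640 and 0.1 mL compound were incubated 2 h at 37 °C. Dead cells were counted by trypan blue exclusion, and % non-viable = non-viable/total cells × 100.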

Compound	zone of inhibition at 5000 µg/mL (Aspergillus flavus)	zone of inhibition at 5000 µg/mL (Micrococcus luteus)	zone of inhibition at 5000 µg/mL (Escherichia coli)	zone of inhibition at 5000 µg/mL (Bacillus subtilis)	zone of inhibition at 5000 µg/mL (Staphylococcus aureus)	zone of inhibition at 5000 µg/mL (Candida albicans)	inhibition at 100 µg/mL [1]
COc1ccc(N2C(=N)C(=S)N(c3ccccc3)C2=O)cc1	18 mm	25 mm	25 mm	19 mm	18 mm	21 mm	50%
Cc1ccc(N2C(=N)C(=S)N(c3ccccc3)C2=O)cc1	15 mm	18 mm	20 mm	21 mm	21.5 mm	22 mm	10%
Cc1ccc(N2C(=N)C(=S)N(c3ccc(I)cc3)C2=O)cc1	14 mm	13 mm	14 mm	16.5 mm	17 mm	17 mm	40%
COc1ccc(N2C(=N)C(=S)N(c3ccc(I)cc3)C2=O)cc1	18 mm	18 mm	19 mm	19.5 mm	18.5 mm	23 mm	20%
CSc1ccc(N2C(=N)C(=S)N(c3ccc(Br)cc3)C2=O)cc1	15 mm	15 mm	15.5 mm	19.5 mm	19 mm	16 mm	40%
CSc1ccc(N2C(=N)C(=S)N(c3ccccc3)C2=O)cc1	18 mm	25 mm	25.5 mm	23.5 mm	24 mm	24 mm	1%
COc1ccc(N2C(=N)C(=S)N(c3ccc(Br)cc3)C2=O)cc1	18 mm	19 mm	16 mm	18 mm	13 mm	12 mm	10%
CSc1ccc(N2C(=N)C(=S)N(c3ccc(I)cc3)C2=O)cc1	15 mm	14 mm	14.5 mm	16 mm	16.5 mm	16.5 mm	10%
COc1ccc(N2C(=N)C(=S)N(c3ccc(Cl)cc3)C2=O)cc1	17.5 mm	22 mm	23.5 mm	20 mm	19.5 mm	22 mm	0.5%
N=C1C(=S)N(c2ccc(Br)cc2)C(=O)N1Cc1ccccc1	15 mm	18 mm	18.5 mm	17 mm	15.5 mm	17 mm	45%
Cc1ccc(N2C(=N)C(=S)N(c3ccc(Cl)cc3)C2=O)cc1	14 mm	21 mm	17 mm	16 mm	12 mm	12 mm	10%
N=C1C(=S)N(c2ccc(I)cc2)C(=O)N1Cc1ccccc1	15 mm	12 mm	14 mm	15 mm	15 mm	13 mm	30%
Cc1ccc(N2C(=N)C(=S)N(c3ccc(Br)cc3)C2=O)cc1	15 mm	14 mm	16.5 mm	18 mm	18 mm	14 mm	20%
CSc1ccc(N2C(=N)C(=S)N(c3ccc(Cl)cc3)C2=O)cc1	15 mm	15 mm	15.5 mm	16.5 mm	16 mm	16.5 mm	20%
